Results: ChEMBL document CHEMBL1124897, “(1-Pyrenylmethyl)amino alcohols, a new class of antitumor DNA intercalators. Discovery and initial amine side chain structure-activity studies” (1990)
Calls of active or inactive are those of the source. The rule behind the calls is not given here.

Tests used:
P388 [1] = assay: In vivo antitumor activity against murine lymphocytic leukemia P388 measured as lethal dose […]; assay type: functional, Mus musculus; set-up: unit: mg/kg
Method in brief: (§1)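 Male CD2-F1 mice (20 ± 3 g) implanted ip with 1 × 10^6 viable P388 cells on day 0. Drug given ip as aqueous suspension or solution in 0.9% NaCl or 5% dextrose on days 1, 5 and 9, dosed per body weight in mg/kg. Several dose levels bracketing the LD20 were tested, six mice per dose. Deaths before the control median day of death were counted as drug toxicity.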

P388 [2] = assay: In vivo antitumor activity against murine lymphocytic leukemia P388 measured as percent increase in life span; assay type: functional, Mus musculus; method in brief: as §1
P388 [3] = assay: In vivo antitumor activity against murine lymphocytic leukemia P388 measured as optimal dose; assay type: functional, Mus musculus
Method in brief: (§2)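 Male CD2-F1 mice (20 ± 3 g) implanted ip with 1 × 10^6 viable P388 cells on day 0. Compound given ip as aqueous suspension or solution in 0.9% NaCl or 5% dextrose on days 1, 5 and 9, dosed per mg/kg body weight. Several doses bracketing LD20 were tested, six mice per dose. %ILS was calculated from median day of death of treated versus control mice. Values are optimal from at least two experiments.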

P388 [4] = assay: In vivo antitumor activity against murine lymphocytic leukemia P388, measured as percent increase in life span; assay type: functional, organism-based; conditions: Mus musculus; method in brief: as §2
P388 [5] = assay: In vivo antitumor activity against murine lymphocytic leukemia P388 measured as optimal dose which is the highest nontoxic dose; assay type: functional, Mus musculus

| Structure (SMILES) | LD20 (P388 [1]) | ILS (P388 [2]) [%] | Optimal dose (P388 [3]) [mg/kg] | ILS (P388 [4]) | Optimal dose (P388 [5]) [mg/kg] |
| --- | --- | --- | --- | --- | --- |
| COCC(C)(CO)NCc1ccc2ccc3cccc4ccc1c2c34 (configuration not stated) | 135 | 30 | 180 | – | – |
| Cl.N#CCCNCc1ccc2ccc3cccc4ccc1c2c34 | 300 | – | – | inactive | 300 |
| CC1(C)OC[C@@H](O)[C@H](NCc2ccc3ccc4cccc5ccc2c3c45)CO1 | 675 | – | – | inactive | 1013 |
| Cl.c1ccc(CCCNCc2ccc3ccc4cccc5ccc2c3c45)cc1 | 300 | – | – | inactive | 300 |
| CCN(CC)CCNCc1ccc2ccc3cccc4ccc1c2c34.Cl | 120 | – | – | inactive | 180 |
| CCCNCc1ccc2ccc3cccc4ccc1c2c34.Cl | 150 | – | – | inactive | 225 |
| Cl.OCC(NCc1ccc2ccc3cccc4ccc1c2c34)c1ccccc1 (configuration not stated) | 675 | – | – | inactive | 675 |
| CC(C)OCCCNCc1ccc2ccc3cccc4ccc1c2c34.Cl | 180 | – | – | inactive | 120 |
| CC(O)CNCc1ccc2ccc3cccc4ccc1c2c34.Cl (configuration not stated) | 600 | 28 | 300 | – | – |
| Cl.OCCN(CCO)CCCNCc1ccc2ccc3cccc4ccc1c2c34 | 96 | – | – | inactive | 64 |
| Cl.c1ccc(NCCNCc2ccc3ccc4cccc5ccc2c3c45)cc1 | 300 | – | – | inactive | 200 |
| CC(NCc1ccc2ccc3cccc4ccc1c2c34)C(O)c1ccccc1.Cl (configuration not stated) | 450 | – | – | inactive | 675 |
| Cl.c1ccc(CCNCc2ccc3ccc4cccc5ccc2c3c45)cc1 | 335 | – | – | inactive | 335 |
| Cl.c1cc2ccc3ccc(CNCCCN4CCOCC4)c4ccc(c1)c2c34 | 150 | 20 | 150 | – | – |
| CC(C)(CO)NCc1ccc2ccc3cccc4ccc1c2c34.Cl | 450 | 45 | 250 | – | – |
| CC(C)(CO)CCCNCc1ccc2ccc3cccc4ccc1c2c34.Cl | 215 | – | – | inactive | 215 |

| Structure (SMILES) | LD20 (P388 [1]) | ILS (P388 [2]) [%] | Optimal dose (P388 [3]) [mg/kg] | ILS (P388 [4]) | Optimal dose (P388 [5]) [mg/kg] |
| --- | --- | --- | --- | --- | --- |
| Cl.NCCCCNCc1ccc2ccc3cccc4ccc1c2c34 | 28 | – | – | inactive | 19 |
| CC(O)CCNCc1ccc2ccc3cccc4ccc1c2c34.Cl (configuration not stated) | 168 | – | – | inactive | 168 |
| Cl.NCCCN1CCN(CCCNCc2ccc3ccc4cccc5ccc2c3c45)CC1 | 37 | – | – | – | 37 |
| C=CCNCc1ccc2ccc3cccc4ccc1c2c34.Cl | 369 | – | – | inactive | 550 |
| Cl.OCCNCc1ccc2ccc3cccc4ccc1c2c34 | 220 | 31 | 221 | – | – |
| CC(CO)NCc1ccc2ccc3cccc4ccc1c2c34.Cl (configuration not stated) | 600 | 25 | 220 | – | – |
| Cl.c1ccc(CNCc2ccc3ccc4cccc5ccc2c3c45)cc1 | 600 | – | – | inactive | 900 |
| NCCCCCCNCc1ccc2ccc3cccc4ccc1c2c34 | 75 | – | – | inactive | 75 |
| Cl.OCCCNCc1ccc2ccc3cccc4ccc1c2c34 | 120 | 20 | – | – | 120 |
| Cl.OCCN(CCO)Cc1ccc2ccc3cccc4ccc1c2c34 | 225 | – | – | inactive | 225 |
| Cl.OCC(NCc1ccc2ccc3cccc4ccc1c2c34)C(O)c1ccccc1 (configuration not stated) | 675 | – | – | inactive | 1013 |
| CCN(CC)Cc1ccc2ccc3cccc4ccc1c2c34.Cl | 452 | – | – | inactive | 452 |
| CC(=O)OCC(COC(C)=O)(COC(C)=O)NCc1ccc2ccc3cccc4ccc1c2c34 | 500 | 30 | 315 | – | – |
| Cl.c1ccc(CCCCNCc2ccc3ccc4cccc5ccc2c3c45)cc1 | 130 | – | – | inactive | 88 |
| CC1(NCc2ccc3ccc4cccc5ccc2c3c45)COC(C)(C)OC1.Cl | 675 | – | – | inactive | 675 |
